{
  "source": "ChEMBL document CHEMBL1687714",
  "about": "“Genetic analysis of fenhexamid-resistant field isolates of the phytopathogenic fungus Botrytis cinerea” (Antimicrob Agents Chemother, 2008)",
  "assay_type_in_all_cases": "functional, organism-based",
  "key": {"[1]": {"system": "Botrytis cinerea", "assay": "Antifungal activity against moderately to slightly fenhexamid-resistant Botrytis cinerea 202 assessed as inhibition of germ tube elongation after 24 hrs", "conditions": "Botrytis cinerea, 202, 24 h"}, "[2]": {"system": "Botrytis cinerea", "assay": "Antifungal activity against highly fenhexamid-resistant Botrytis cinerea 312 assessed as inhibition of mycelium growth measured over 5 days", "conditions": "Botrytis cinerea, 312, 120 h"}, "[3]": {"system": "Botrytis cinerea", "assay": "Antifungal activity against highly fenhexamid-resistant Botrytis cinerea 520b assessed as inhibition of mycelium growth measured over 5 days", "conditions": "120 h"}, "[4]": {"system": "Botrytis cinerea", "assay": "Antifungal activity against moderately to slightly fenhexamid-resistant Botrytis cinerea 57 assessed as inhibition of mycelium growth measured over 5 days", "conditions": "Botrytis cinerea, 57, 120 h"}, "[5]": {"system": "Botrytis cinerea", "assay": "Antifungal activity against Botrytis cinerea 223b expressing erg27 HydR3+ alleles assessed as appearance of dense mycelium up to 20 ug/ml", "summary_of_the_method": "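Spores of parental strains were spread on YSS (synthetic complete) medium containing fenhexamid at several concentrations, without hygromycin B. Growth was scored after 7 days at 21°C.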"}, "[6]": {"system": "Botrytis cinerea", "assay": "Antifungal activity against highly fenhexamid-resistant Botrytis cinerea MK3-31 assessed as inhibition of germ tube elongation after 24 hrs", "conditions": "MK3-31, 24 h"}, "[7]": {"system": "Botrytis cinerea", "assay": "Antifungal activity against highly fenhexamid-resistant Botrytis cinerea MK3-36 assessed as inhibition of germ tube elongation after 24 hrs", "conditions": "MK3-36, 24 h"}},
  "note": "Active and inactive are the calls of the source. The rule behind the calls is not given here.",
  "data": [
    {"smiles": "CC1(C(=O)Nc2ccc(O)c(Cl)c2Cl)CCCCC1", "note": "[FENHEXAMID]", "values": [
      {"measurement": "EC50", "setting": "[1]", "result": 2, "unit": "µg/mL"},
      {"measurement": "EC50", "setting": "[2]", "result": "> 10", "unit": "µg/mL"},
      {"measurement": "EC50", "setting": "[3]", "result": 3, "unit": "µg/mL"},
      {"measurement": "EC50", "setting": "[4]", "result": "< 0.3", "unit": "µg/mL"},
      {"measurement": "Activity", "setting": "[5]", "result": "inactive"},
      {"measurement": "EC50", "setting": "[6]", "result": "> 5", "unit": "µg/mL"},
      {"measurement": "EC50", "setting": "[7]", "result": "> 5", "unit": "µg/mL"}
    ]}
  ]
}
